Source: article PMC9710334 (BMJ Open Gastroenterology, 2022)
“And” between values parts separate entries of the source, which are not always exact repeats. Identical values can stand only once.

Assays:
[1] = Plasma pharmacokinetics of OP-724 and C-82 after OP-724 infusion; assay type: in vivo, human; conditions: for OP-724 AUC0-24h / OP-724 Cmax / OP-724 Tmax / OP-724 T1/2: plasma
Method in brief: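 A single iv dose of 280 or 380 mg/m2 was infused over 4 hours. Blood was drawn predose, at 30 min and 1, 2 and 4 hours after dosing, then 1, 5 and 20 hours after the infusion ended. Plasma parent and metabolite C-82 were quantified. […] Values are mean±SD.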

[2] = system: patients with advanced primary biliary cholangitis; assay: Phase 1 trial: adverse events graded by CTCAE v4.0, safety and tolerability; assay type: in vivo, human; conditions: 280 mg/m^2/4 hours (n=6)
Method in brief: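 Seven advanced PBC patients (stage III or higher) received OP-724 iv at 280 (n=6) or 380 (n=1) mg/m2 over 4 hours, twice weekly for 12 cycles, after a single dose given 7 days before cycle 1. AEs and laboratory results were recorded throughout and graded by CTCAE v4.0. The primary endpoint was SAEs where drug causality could not be excluded.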

[3] = OP-724 280 mg/m^2/4 hours, Max, N=6
[4] = OP-724 280 mg/m^2/4 hours, Median, N=6
[5] = OP-724 280 mg/m^2/4 hours, Min, N=6
[6] = single OP-724 iv infusion 280 mg/m^2/4 hours, Mean, N=6
[7] = single OP-724 iv infusion 380 mg/m^2/4 hours, Mean, N=1

C[C@H]1[C@H]2N(C(=O)CN(C)N2C(=O)NCc2ccccc2)[C@@H](Cc2ccc(OP(=O)(O)O)cc2)C(=O)N1Cc1cccc2cccnc12 [OP-724]
OP-724 AUC0-24h [1, 3]: 9210 ng･h/mL | OP-724 Cmax [1, 3]: 2460 ng/mL | OP-724 Tmax [1, 3]: 4 h | OP-724 AUC0-24h [1, 4]: 6340 ng･h/mL | OP-724 Cmax [1, 4]: 2000 ng/mL | OP-724 Tmax [1, 4]: 2 h | OP-724 AUC0-24h [1, 5]: 3880 ng･h/mL | OP-724 Cmax [1, 5]: 1080 ng/mL | OP-724 Tmax [1, 5]: 0.5 h | OP-724 T1/2 ([1]; single OP-724 iv infusion 280 mg/m^2/4 hours, Mean, N=4): 26.3 min | OP-724 AUC0-24h [1, 6]: 6420±1910 ng･h/mL and 6420 ng･h/mL | OP-724 Cmax [1, 6]: 1850 ng/mL | OP-724 Tmax [1, 6]: 1.9 h | OP-724 AUC0-24h [1, 7]: 10200 ng·h/mL | OP-724 Cmax [1, 7]: 3980 ng/mL | OP-724 T1/2 [1, 7]: 29.8 min | OP-724 Tmax [1, 7]: 1 h | time after initiating administration at which plasma OP-724 reached Cmax ([1]; single dose, all patients): 0.5 to 4 h | Abdominal discomfort, Grade 1, patients n (%) [2]: 2 (33%) | Abdominal discomfort, Grade 2, patients n (%) [2]: 0 | Abdominal discomfort, Grades 3–5, patients n (%) [2]: 0 | Back pain, Grade 1, patients n (%) [2]: 0 | Back pain, Grade 2, patients n (%) [2]: 1 (17%) | Back pain, Grades 3–5, patients n (%) [2]: 0 | Constipation, Grade 1, patients n (%) [2]: 1 (17%) | Constipation, Grade 2, patients n (%) [2]: 0 | Constipation, Grades 3–5, patients n (%) [2]: 0 | Dermatitis contact, Grade 1, patients n (%) [2]: 1 (17%) | Dermatitis contact, Grade 2, patients n (%) [2]: 0 | Dermatitis contact, Grades 3–5, patients n (%) [2]: 0 | Diarrhoea, Grade 1, patients n (%) [2]: 1 (17%) | Diarrhoea, Grade 2, patients n (%) [2]: 0 | Diarrhoea, Grades 3–5, patients n (%) [2]: 0 | Dry skin, Grade 1, patients n (%) [2]: 0 | Dry skin, Grade 2, patients n (%) [2]: 1 (17%) | Dry skin, Grades 3–5, patients n (%) [2]: 0 | Fever, Grade 1, patients n (%) [2]: 1 (17%) | Fever, Grade 2, patients n (%) [2]: 0 | Fever, Grades 3–5, patients n (%) [2]: 0 | Haemorrhage, Grade 1, patients n (%) [2]: 0 | Haemorrhage, Grade 2, patients n (%) [2]: 1 (17%) | Haemorrhage, Grades 3–5, patients n (%) [2]: 0 | Hepatic function abnormal, Grade 1, patients n (%) [2]: 1 (17%) | Hepatic function abnormal, Grade 2, patients n (%) [2]: 1 (17%) | Hepatic function abnormal, Grades 3–5, patients n (%) [2]: 0 | Infusion site extravasation, Grade 1, patients n (%) [2]: 0 | Infusion site extravasation, Grade 2, patients n (%) [2]: 1 (17%) | Infusion site extravasation, Grades 3–5, patients n (%) [2]: 0 | Nasopharyngitis, Grade 1, patients n (%) [2]: 0 | Nasopharyngitis, Grade 2, patients n (%) [2]: 0 | Nasopharyngitis, Grades 3–5, patients n (%) [2]: 0 | Nausea, Grade 1, patients n (%) [2]: 1 (17%) | Nausea, Grade 2, patients n (%) [2]: 0 | Nausea, Grades 3–5, patients n (%) [2]: 0 | Open angle glaucoma, Grade 1, patients n (%) [2]: 0 | Open angle glaucoma, Grade 2, patients n (%) [2]: 1 (17%) | Open angle glaucoma, Grades 3–5, patients n (%) [2]: 0 | Renal impairment, Grade 1, patients n (%) [2]: 1 (17%) | Renal impairment, Grade 2, patients n (%) [2]: 0 | Renal impairment, Grades 3–5, patients n (%) [2]: 0 | Tooth fracture, Grade 1, patients n (%) [2]: 1 (17%) | Tooth fracture, Grade 2, patients n (%) [2]: 0 | Tooth fracture, Grades 3–5, patients n (%) [2]: 0 | Vomiting, Grade 1, patients n (%) [2]: 1 (17%) | Vomiting, Grade 2, patients n (%) [2]: 0 | Vomiting, Grades 3–5, patients n (%) [2]: 0
